Measured values taken from ChEMBL document CHEMBL3271970, “Radiopharmaceuticals. 16. Halogenated dopamine analogs. Synthesis and radiolabeling of 6-iododopamine and tissue distribution studies in animals” (J Med Chem, 1976).

Legend:
[1] = Biodistribution in kidney of mongrel dog assessed per organ at 1.29 x 10^-6 mol, iv measured after 24 hrs; type: ADME, organism-based, Canis lupus familiaris; details: in vivo
Procedure, shortened: (§1)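 Radioiodinated ([123I] or [131I]) 6-iododopamine in water or saline, used within 30 min of preparation. Given iv at 1.29 × 10^-6 mol/dog; one dog per time point, killed at 2 or 24 h. Large organs counted as three samples and averaged; adrenals and thyroid taken intact and counted. Expressed as % dose/organ.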

Mus musculus [2] = assay: Biodistribution in thyroid gland of mouse assessed per organ at 8 to 11 x 10^-8 mol, iv measured after 240 mins; type: ADME, organism-based; details: in vivo, 4 h
Procedure, shortened: (§2)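 Tracer labelled with either 123I or 131I, in water or saline, used within 30 min of preparation. Mice dosed iv at 8-11 × 10^-8 mol/mouse and killed by ether overdose. Organs counted as % dose/organ ± SD, n = 3-10 mice per time point.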

Liver [3] = assay: Biodistribution in liver of rat assessed per organ at 3.6 x 10^-8 mol, iv measured after 24 hrs; type: ADME, organism-based; details: in vivo
Procedure, shortened: (§3)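 [131I]-labelled tracer in water or saline, injected within 30 min of preparation. Rats given 3.6 × 10^-8 mol/rat iv, killed by ether overdose at each time point. Organs excised and radioactivity counted as % dose/organ, mean ± SD of four rats.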

Mus musculus [4] = assay: Biodistribution in adrenal gland of mouse assessed per organ at 8 to 11 x 10^-8 mol, iv measured after 5 mins; type: ADME, organism-based; details: in vivo
Procedure, shortened: (§4)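 [131I]- or [123I]-6-iododopamine in water or saline, used within 30 min of preparation. Injected iv at 8-11 × 10^-8 mol/mouse. Mice killed by ether overdose at 5-240 min; 3-10 mice per time point. Tissue radioactivity expressed as % dose/organ ± SD.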

Rattus norvegicus [5] = assay: Biodistribution in adrenal cortex of rat assessed per organ at 3.6 x 10^-8 mol, iv measured after 24 hrs; type: ADME, organism-based; details: in vivo
Procedure, shortened: (§5)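 [131I]-6-iododopamine in water or saline, used within 30 min of preparation. Injected iv at 3.6 × 10^-8 mol/rat. Rats killed by ether overdose at 5, 30 or 60 min, or at 2, 4 or 24 h. Tissue radioactivity expressed as % dose/organ, mean ± SD of four rats.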

Mus musculus [6] = assay: Biodistribution in thyroid gland of mouse assessed per organ at 8 to 11 x 10^-8 mol, iv measured after 60 mins; type: ADME, organism-based; details: in vivo, 1 h; procedure, shortened: as §2
Rattus norvegicus [7] = assay: Biodistribution in adrenal cortex of rat assessed per organ at 3.6 x 10^-8 mol, iv measured after 4 hrs; type: ADME, organism-based; details: in vivo; procedure, shortened: as §5
Liver [8] = assay: Biodistribution in liver of mouse assessed per organ at 8 to 11 x 10^-8 mol, iv measured after 60 mins; type: ADME, organism-based; details: in vivo, 1 h; procedure, shortened: as §4
Kidney [9] = assay: Biodistribution in kidney of rat assessed per organ at 3.6 x 10^-8 mol, iv measured after 4 hrs; type: ADME, organism-based; details: in vivo; procedure, shortened: as §5
Mus musculus [10] = assay: Biodistribution in adrenal gland of mouse assessed per organ at 8 to 11 x 10^-8 mol, iv measured after 240 mins; type: ADME, organism-based; details: in vivo, 4 h; procedure, shortened: as §4
Blood [11] = assay: Biodistribution in blood of rat at 3.6 x 10^-8 mol, iv measured after 4 hrs; type: ADME, organism-based; details: in vivo
Procedure, shortened: (§6)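 [131I]-6-iododopamine in water or saline, used within 30 min of preparation. Injected iv at 3.6 × 10^-8 mol/rat. Rats killed by ether overdose at 5 min to 24 h. Blood radioactivity expressed as % dose/g, mean ± SD of four rats.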

Mus musculus [12] = assay: Biodistribution in adrenal gland of mouse assessed per organ at 8 to 11 x 10^-8 mol, iv measured after 60 mins; type: ADME, organism-based; details: in vivo, 1 h; procedure, shortened: as §4
Rattus norvegicus [13] = assay: Biodistribution in thyroid gland of rat assessed per organ at 3.6 x 10^-8 mol, iv measured after 30 mins; type: ADME, organism-based; details: in vivo, 0.5 h; procedure, shortened: as §3
Liver [14] = assay: Biodistribution in liver of mouse assessed per organ at 8 to 11 x 10^-8 mol, iv measured after 30 mins; type: ADME, organism-based; details: in vivo, 0.5 h; procedure, shortened: as §4
Rattus norvegicus [15] = assay: Biodistribution in thyroid gland of rat assessed per organ at 3.6 x 10^-8 mol, iv measured after 24 hrs; type: ADME, organism-based; details: in vivo; procedure, shortened: as §3
Kidney [16] = assay: Biodistribution in kidney of mouse assessed per organ at 8 to 11 x 10^-8 mol, iv measured after 60 mins; type: ADME, organism-based; details: in vivo, 1 h; procedure, shortened: as §4
Blood [17] = assay: Biodistribution in blood of rat at 3.6 x 10^-8 mol, iv measured after 2 hrs; type: ADME, organism-based; details: in vivo; procedure, shortened: as §6
Rattus norvegicus [18] = assay: Biodistribution in thyroid gland of rat assessed per organ at 3.6 x 10^-8 mol, iv measured after 5 mins; type: ADME, organism-based; details: in vivo; procedure, shortened: as §3
Blood [19] = assay: Biodistribution in blood of rat at 3.6 x 10^-8 mol, iv measured after 60 mins; type: ADME, organism-based; details: in vivo, 1 h; procedure, shortened: as §6
Rattus norvegicus [20] = assay: Biodistribution in thyroid gland of rat assessed per organ at 3.6 x 10^-8 mol, iv measured after 4 hrs; type: ADME, organism-based; details: in vivo; procedure, shortened: as §3
[21] = Biodistribution in adrenal medulla of mongrel dog assessed per organ at 1.29 x 10^-6 mol, iv measured after 24 hrs; type: ADME, organism-based, Canis lupus familiaris; details: in vivo; procedure, shortened: as §1
[22] = Biodistribution in adrenal medulla of mongrel dog assessed per organ at 1.29 x 10^-6 mol, iv measured after 2 hrs; type: ADME, organism-based, Canis lupus familiaris; details: in vivo; procedure, shortened: as §1
Liver [23] = assay: Biodistribution in liver of rat assessed per organ at 3.6 x 10^-8 mol, iv measured after 60 mins; type: ADME, organism-based; details: in vivo, 1 h; procedure, shortened: as §3
[24] = Biodistribution in kidney of mongrel dog assessed per organ at 1.29 x 10^-6 mol, iv measured after 2 hrs; type: ADME, organism-based, Canis lupus familiaris; details: in vivo; procedure, shortened: as §1
Kidney [25] = assay: Biodistribution in kidney of mouse assessed per organ at 8 to 11 x 10^-8 mol, iv measured after 30 mins; type: ADME, organism-based; details: in vivo, 0.5 h; procedure, shortened: as §4
Mus musculus [26] = assay: Biodistribution in adrenal gland of mouse assessed per organ at 8 to 11 x 10^-8 mol, iv measured after 30 mins; type: ADME, organism-based; details: in vivo, 0.5 h; procedure, shortened: as §4
Rattus norvegicus [27] = assay: Biodistribution in adrenal cortex of rat assessed per organ at 3.6 x 10^-8 mol, iv measured after 2 hrs; type: ADME, organism-based; details: in vivo; procedure, shortened: as §5
Kidney [28] = assay: Biodistribution in kidney of mouse assessed per organ at 8 to 11 x 10^-8 mol, iv measured after 120 mins; type: ADME, organism-based; details: in vivo, 2 h; procedure, shortened: as §4
Kidney [29] = assay: Biodistribution in kidney of rat assessed per organ at 3.6 x 10^-8 mol, iv measured after 30 mins; type: ADME, organism-based; details: in vivo, 0.5 h; procedure, shortened: as §5
Kidney [30] = assay: Biodistribution in kidney of mouse assessed per organ at 8 to 11 x 10^-8 mol, iv measured after 15 mins; type: ADME, organism-based; details: in vivo, 0.25 h; procedure, shortened: as §4
Rattus norvegicus [31] = assay: Biodistribution in thyroid gland of rat assessed per organ at 3.6 x 10^-8 mol, iv measured after 60 mins; type: ADME, organism-based; details: in vivo, 1 h; procedure, shortened: as §3
Blood [32] = assay: Biodistribution in blood of rat at 3.6 x 10^-8 mol, iv measured after 5 mins; type: ADME, organism-based; details: in vivo; procedure, shortened: as §6
Liver [33] = assay: Biodistribution in liver of rat assessed per organ at 3.6 x 10^-8 mol, iv measured after 30 mins; type: ADME, organism-based; details: in vivo, 0.5 h; procedure, shortened: as §3

SMILES: Br.NCCc1cc(O)c(O)cc1[131I]
- Drug uptake [1]: 0.075 %ID
- Drug uptake (Mus musculus [2]): 0.158 %ID
- Drug uptake (Liver [3]): 0.072 %ID
- Drug uptake (Mus musculus [4]): 0.03 %ID
- Drug uptake (Rattus norvegicus [5]): 0.000081 %ID
- Drug uptake (Mus musculus [6]): 0.066 %ID
- Drug uptake (Rattus norvegicus [7]): 0.002 %ID
- Drug uptake (Liver [8]): 1.04 %ID
- Drug uptake (Kidney [9]): 0.194 %ID
- Drug uptake (Mus musculus [10]): 0.012 %ID
- Drug uptake (Blood [11]): 0.055 %ID
- Drug uptake (Mus musculus [12]): 0.0087 %ID
- Drug uptake (Rattus norvegicus [13]): 0.062 %ID
- Drug uptake (Liver [14]): 2.4 %ID
- Drug uptake (Rattus norvegicus [15]): 0.65 %ID
- Drug uptake (Kidney [16]): 1 %ID
- Drug uptake (Blood [17]): 0.052 %ID
- Drug uptake (Rattus norvegicus [18]): 0.029 %ID
- Drug uptake (Blood [19]): 0.131 %ID
- Drug uptake (Rattus norvegicus [20]): 0.251 %ID
- Drug uptake [21]: 0.0021 %ID
- Drug uptake [22]: 0.0062 %ID
- Drug uptake (Liver [23]): 0.67 %ID
- Drug uptake [24]: 0.77 %ID
- Drug uptake (Kidney [25]): 1.69 %ID
- Drug uptake (Mus musculus [26]): 0.014 %ID
- Drug uptake (Rattus norvegicus [27]): 0.0028 %ID
- Drug uptake (Kidney [28]): 0.78 %ID
- Drug uptake (Kidney [29]): 2.37 %ID
- Drug uptake (Kidney [30]): 3.44 %ID
- Drug uptake (Rattus norvegicus [31]): 0.08 %ID
- Drug uptake (Blood [32]): 0.66 %ID
- Drug uptake (Liver [33]): 2.36 %ID
